Source: PubChem BioAssay
Most compounds without a hit are left out; they make up all but 4.6% or so of the library.
TAAR1 antagonist: human TAAR1 antagonism; AID 624466; CHO RD-HGA16 TAAR1, Fluo-8 calcium fluorescence, antagonist; Q96RJ0; 360,000 tested, 1.5% active; inhibition, % at 3 µM;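 active means inhibition above a per-plate cutoff, the mean inhibition of test compounds on that plate plus 3 SD, cut at about 49% in these data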;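 further: 0% = DMSO plus EC80 beta-PEA response and 100% = DMSO alone without agonist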
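Test system: hTAAR1-expressing CHO RD-HGA16 cells, Gα16-coupled; Probe or stimulus: EC80 β-phenethylamine stimulus; Compound dosing: single nominal final test compound concentration of 3 µM; Timing: 140 s kinetic read after compound, 140 s after agonist; Signal: Fluo-8 calcium-sensitive fluorescence; Measure: % inhibition of agonist calcium response; Controls: DMSO and EC80 PEA controls.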
CHO parental Ca: counter-screen: ATP calcium response change in parental CHO cells; 330,000 tested, 0.63% active; inhibition, % at 5.6 µM; AID 463079; parental CHO-K1, ATP-induced calcium, Fluo-8 fluorescence;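 active means inhibition above that plate's mean sample inhibition plus 3 SD, cut at about 26% in these data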;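 further: 0% = ATP-challenged DMSO wells and 100% = DMSO wells without ATP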
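Assay system: parental CHO cells; Read-out basis: percent inhibition of ATP-evoked calcium rise, normalized to controls; Benchmarks: ATP and no-ATP DMSO wells; Compound dosing: single nominal dose of 5.6 µM per compound; Signal: Fluo-8 calcium dye fluorescence; Also added: ATP as calcium-mobilizing challenge; Repeats: singlicate.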
GPR7 antag: human neuropeptides B/W receptor 1 antagonism; P48145; 290,000 tested, 1.1% active; inhibition, % at 4.4 µM; GPR7-expressing cells, fluorescence antagonist assay; in the data active means inhibition above about 16%, passing the limit was not always enough;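 further: cells stimulated with the agonist NPW; 0% = agonist with vehicle and 100% = vehicle without agonist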
Target sequence (P48145 whole entry, looked up): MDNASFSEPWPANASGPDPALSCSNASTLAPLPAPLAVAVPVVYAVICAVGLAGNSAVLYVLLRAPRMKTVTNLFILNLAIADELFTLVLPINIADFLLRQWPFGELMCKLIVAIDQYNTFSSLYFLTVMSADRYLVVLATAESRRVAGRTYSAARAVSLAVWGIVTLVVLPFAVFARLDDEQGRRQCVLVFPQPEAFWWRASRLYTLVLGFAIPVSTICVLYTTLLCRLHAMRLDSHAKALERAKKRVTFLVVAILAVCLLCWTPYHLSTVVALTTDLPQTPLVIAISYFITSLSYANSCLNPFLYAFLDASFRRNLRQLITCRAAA
OX1R antag-1: blocks the human orexin 1 receptor; AID 434989; CHO/OX1R cells, Fluo-8 calcium fluorescence, orexin A; inhibition, % at 5 µM; 330,000 tested, 0.43% active; O43613;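 active means inhibition above its plate's threshold, mean inhibition of all tested compounds on the plate plus 3 SD, cut at about 37% in these data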;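 further: 0% = orexin A challenge wells and 100% = SB-334867-A antagonist wells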
TAAR1 ag: agonists of human TAAR1 | Q96RJ0 | CHO RD-HGA16 TAAR1, Fluo-8 calcium fluorescence; vehicle wells 0%, saturating PEA agonist 100% | activation, % at 3 µM | 360,000 tested, 0.99% active | AID 624467;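 active means activation above the mean activation of all test compounds in the run plus 3 SD, cut at about 38% in these data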
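System: CHO-derived RD-HGA16 cells with stable Gα16 and human TAAR1. Times: 17-24 h plating, Fluo-8 75 min 37 °C, 30 min RT. Measured by: calcium-sensitive Fluo-8 signal, excitation 470-495, emission 515-575 nm. Read-out basis: % activation relative to PEA EC100 response. Control set: DMSO and PEA EC100. Repeats: no replicates (n 1).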
OX1R antag-2: OX1R (human) antagonism; O43613; OX1R-expressing cells, FRET antagonist read-out; inhibition, % at 6.6 µM; 330,000 tested, 1.8% active; AID 485270; in the data active means inhibition mostly above about 38%, no sharp cut-off; inactive means mostly below about 40%;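 further: 0% = agonist challenge alone and 100% = reference antagonist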
GPR7 antag cf: human GPR7 antagonism, confirmation assay; 2,400 tested, 52% active; AID 1952; inhibition, % at 4.4 µM; shares compounds with GPR7 antag; GPR7-expressing cells, calcium fluorescence antagonist mode; in the data active means inhibition above about 24%;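 further: stimulated with the GPR7 agonist NPW; 0% = agonist plus vehicle and 100% = vehicle alone without agonist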
MCHR1 antagonist: MCHR1 (human) antagonism in GPR7 counter-screen. MCHR1-expressing cells, fluorescence antagonist assay. shares compounds with GPR7 antag. AID 2148. 2,400 tested, 62% active. inhibition, % at 4.4 µM; in the data active means inhibition above about 22%;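 further: 0% = vehicle with agonist and 100% = vehicle without agonist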
Starred values were filed as active, the others as inactive; . = not tested or not shown.

SMILES	TAAR1 antagonist	CHO parental Ca	GPR7 antag	OX1R antag-1	TAAR1 ag	OX1R antag-2	GPR7 antag cf	MCHR1 antagonist
N#Cc1ccc(CSc2nnc(Cc3cccs3)n2Cc2ccco2)cc1	.	2	25*	-2	.	23	28*	20
CCOC(=O)C(C)On1c(-c2ccc(Cl)cc2)nc2ccc([N+](=O)[O-])cc21 (centres undefined)	41	-6	26*	9	16	37	35*	52*
O=C(NC1CCCCC1)C(c1ccccc1F)N(Cc1ccco1)C(=O)Cn1nnc2ccccc21 (centres undefined)	3	-31	29*	-27	5	21	43*	31*
O=c1c2c3c(sc2n(CCN2CCOCC2)c(=O)n1C1CCCCC1)CCCCC3	-25	.	.	.	7	.	.	.
COC(=O)[C@@]12C[C@@H](CC(=O)N3CCN(C(=O)C4CC4)CC3)C(=O)N(CCc3ccc(OC)c(OC)c3)C1=CCC(C)(C)C2	2	.	.	.	3	.	.	.
CCCCCCCCN1C(=O)[C@@H](CC(=O)N2CCSCC2)C[C@@]2(C(=O)OC)C1=C[C@H](C(C)(C)C)O[C@@H]2C	-12	.	.	.	-1	.	.	.
Cc1nnc(NC(=O)C2c3ccccc3Oc3ccccc32)s1	-19	-9	-7	-25	18	5	.	.
CCOC(=O)C1CCN(S(=O)(=O)c2c(Cl)ccc3nonc23)CC1	-5	14	44*	9	4	89*	56*	46*
CC(C)(C)c1ccc(CC(=O)N2CCC2(C)C(=O)Nc2cnc3ccccc3c2)cc1 (centres undefined)	53*	.	.	.	2	.	.	.
COc1ccccc1Oc1ncnc2sccc12	-15	-1	-6	-15	2	8	.	.
CC(=O)c1ccc(OCC(O)CN(C)CCOc2ccc(Br)cc2)cc1 (centres undefined)	8	17	23*	-11	4	7	37*	55*
COc1ccc(C(CCNCc2ccc(OC(C)C)cc2)C(C)C)cc1 (centres undefined)	11	27*	27*	-14	23	9	51*	70*
CCOC(=O)C(C)On1c(-c2ccccc2)nc2ccc([N+](=O)[O-])cc21 (centres undefined)	13	-42	.	-22	1	19	.	10
COc1cccc(-c2cnc(C(O)c3ccc(CN4CCCC4)cc3)[nH]2)c1 (centres undefined)	-10	.	.	.	1	.	.	.
COc1ccc(C2=NN(c3ccccc3)C(=O)/C2=C\c2ccc(O)c(OC)c2)cc1	7	12	30*	2	3	14	1	26*
N#CC(C#N)=Cc1cnc(N2CCN(c3ccccc3)CC2)s1	8	-8	41*	-22	1	18	12	42*
CCOC(=O)C1CCN(CCC(=O)Nc2ccccc2)CC1	-19	-10	51*	-4	4	13	3	-4
C=CCN=C1NC(c2cccc(Cl)c2)C(C(=O)OC)=C(C)N1C (centres undefined)	7	.	.	.	0	.	.	.
CN(C)CCNS(=O)(=O)c1ccc(N2CCN(c3ccc(F)cc3)CC2)c([N+](=O)[O-])c1	15	5	23*	-8	20	23	36*	32*
CN(C)CCCNc1nc2sc3c(c2c(=O)n1CCc1ccccc1)CCCCC3	4	11	29*	-10	21	7	51*	65*
O=S(=O)(c1cccs1)N1CCCc2nc(-c3ccccc3)ccc21	4	.	.	.	0	.	.	.
CCOc1ccccc1NC(=O)C(NCC1(N2CCCCC2)CCCCC1)c1ccccc1 (centres undefined)	-10	-26	28*	-34	12	4	25*	14
Nc1ccc2ccc(N)cc2c1	-3	.	.	.	3	.	.	.
CCC(C)(C)NC(=O)C(c1ccncc1)N(C(=O)Cn1nnc2ccccc21)c1cc2c(cc1C(C)=O)OCO2 (centres undefined)	3	-15	-10	-23	2	35	.	.
COc1ccc(C(=O)N2CCN(c3nc4cc(C)ccc4cc3C#N)CC2)c(OC)c1	35	-26	-14	-20	11	20	.	.
